ChEMBL document CHEMBL1154217, “Antimalarial and cytotoxic depsidones from the fungus Chaetomium brasiliense” (J Nat Prod, 2009)
Values after ≈ are worked out from the molar mass of the structure shown. Active and inactive are the calls of the source. The rule behind the calls is not given here.

Key:
Candida albicans [1] = assay: Antifungal activity against Candida albicans by XTT assay; type: functional, organism-based
Procedure, shortened: (§1)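 Clinical isolate of Candida albicans tested by an assay modified from the soluble formazan (XTT) method. Viable cells were quantified from XTT formazan absorbance at 450 nm. Amphotericin B served as the reference substance.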

Plasmodium falciparum [2] = assay: Antimalarial activity against multi drug-resistant Plasmodium falciparum K1 assessed as [3H]hypoxanthine uptake after 18 hrs by microculture radioisotope technique; type: functional, organism-based
Procedure, shortened: (§2)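 Multidrug-resistant P. falciparum K1 was cultured by the Trager and Jensen method and tested in vitro by microculture radioisotope technique. Growth was read as [³H]-hypoxanthine uptake, and IC50 was taken as the concentration giving 50% reduction in parasite growth. Artemisinin served as the reference standard.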

[3] = Cytotoxicity against human BC1 cells by SRB assay; type: functional, cell-based
[4] = Cytotoxicity against human KKU100 cells by MTT assay; type: functional, cell-based
[5] = Cytotoxicity against human KKU-M139 cells by MTT assay; type: functional, cell-based
[6] = Cytotoxicity against human KKU-M156 cells by MTT assay; type: functional, cell-based
[7] = Cytotoxicity against human KKU-M213 cells by MTT assay; type: functional, cell-based
[8] = Cytotoxicity against human KKU-M214 cells by MTT assay; type: functional, cell-based
[9] = tested on: Mycobacterium tuberculosis; assay: Antimycobacterial activity against Mycobacterium tuberculosis H37Ra after 4 days by almar blue assay; type: functional; details: 96 h
Procedure, shortened: (§3)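 M. tuberculosis H37Ra was tested by microplate Alamar Blue assay (MABA), with isoniazid and kanamycin sulfate as reference drugs.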

KB [10] = assay: Cytotoxicity against human KB cells by SRB assay; type: functional, cell-based
NCI-H187 = assay: Cytotoxicity against human NCI-H187 cells by SRB assay; type: functional, cell-based
[11] = tested on: Mycobacterium tuberculosis; assay: Antimycobacterial activity against Mycobacterium tuberculosis H37Ra at > 50 ug/mL after 4 days by almar blue assay; type: functional, organism-based; procedure, shortened: as §3
Candida albicans [12] = assay: Antifungal activity against Candida albicans at > 50 ug/mL by XTT assay; type: functional, organism-based; procedure, shortened: as §1
BC1 = assay: Cytotoxicity against human BC1 cells at > 50 ug/mL by SRB assay; type: functional, cell-based
Plasmodium falciparum [13] = assay: Antimalarial activity against multi drug-resistant Plasmodium falciparum K1 assessed as [3H]hypoxanthine uptake at > 50 ug/mL after 18 hrs by microculture radioisotope technique; type: functional, organism-based; procedure, shortened: as §2
KB [14] = assay: Cytotoxicity against human KB cells at > 50 ug/mL by SRB assay; type: functional, cell-based

| Compound | IC50 (Candida albicans [1]) [µg/mL] | IC50 (Plasmodium falciparum [2]) [µg/mL] | IC50 [3] [µg/mL] | IC50 [4] [µg/mL] | IC50 [5] [µg/mL] | IC50 [6] [µg/mL] | IC50 [7] [µg/mL] | IC50 [8] [µg/mL] | MIC [9] [µg/mL] | IC50 (KB [10]) [µg/mL] | IC50 (NCI-H187) [µg/mL] | Activity [11] | Activity (Candida albicans [12]) | Activity (BC1) | Activity (Plasmodium falciparum [13]) | Activity (KB [14]) |
| --- | --- | --- | --- | --- | --- | --- | --- | --- | --- | --- | --- | --- | --- | --- | --- | --- |
| C[C@@H]1[C@H](O)[C@@H](C)/C=C/C=C/C=C/C=C/C=C/C=C/C=C/[C@H](O[C@@H]2O[C@H](C)[C@@H](O)[C@H](N)[C@@H]2O)C[C@@H]2O[C@](O)(C[C@@H](O)C[C@@H](O)[C@H](O)CC[C@@H](O)C[C@@H](O)CC(=O)O[C@H]1C)C[C@H](O)[C@H]2C(=O)O [AMPHOTERICIN B] | 0.034 (≈ 0.0368 µM) | – | – | – | – | – | – | – | – | – | – | – | – | – | – | – |
| C[C@@H]1CC[C@H]2[C@@H](C)C(=O)O[C@@H]3O[C@@]4(C)CC[C@@H]1[C@]32OO4 [ARTEMISININ] | – | 0.001 (≈ 0.00354 µM) | – | – | – | – | – | – | – | – | – | – | – | – | – | – |
| Cc1c2ccncc2c(C)c2c1[nH]c1ccccc12 [ELLIPTECINE] | – | – | 0.26 (≈ 1.06 µM) | 7.11 (≈ 28.9 µM) | 1.21 (≈ 4.91 µM) | 2.02 (≈ 8.2 µM) | 0.3 (≈ 1.22 µM) | 0.21 (≈ 0.853 µM) | – | – | – | – | – | – | – | – |
| NNC(=O)c1ccncc1 [ISONIAZID] | – | – | – | – | – | – | – | – | 0.05 (≈ 0.365 µM) | – | – | – | – | – | – | – |
| NC[C@H]1O[C@H](O[C@H]2[C@H](O)[C@@H](O[C@H]3O[C@H](CO)[C@@H](O)[C@H](N)[C@H]3O)[C@H](N)C[C@@H]2N)[C@H](O)[C@@H](O)[C@@H]1O.O=S(=O)(O)O [KANAMYCIN SULFATE] | – | – | – | – | – | – | – | – | 2.5 | – | – | – | – | – | – | – |
| Cc1cc(O)c(C=O)c2c1C(=O)Oc1c(cc3c(c1C)C(=O)CC(C)(C)O3)O2 [MOLLICELLIN B] | – | 4.7 (≈ 12.3 µM) | – | 4.63 (≈ 12.1 µM) | 11.7 (≈ 30.5 µM) | 15.7 (≈ 41 µM) | 6.94 (≈ 18.2 µM) | 4.5 (≈ 11.8 µM) | – | 37.1 (≈ 97 µM) | 14.7 (≈ 38.4 µM) | inactive | inactive | – | – | – |
| COc1c(O)c2c(c(C)c1C(=O)C=C(C)C)Oc1c(C=O)c(O)cc(C)c1C(=O)O2 [MOLLICELLIN C] | 49.9 (≈ 121 µM) | 9.1 (≈ 22.1 µM) | – | 5.12 (≈ 12.4 µM) | 2.51 (≈ 6.09 µM) | 4.18 (≈ 10.1 µM) | 3.2 (≈ 7.76 µM) | 3.35 (≈ 8.12 µM) | – | 46.3 (≈ 112 µM) | 3.1 (≈ 7.52 µM) | inactive | – | inactive | – | – |
| COc1c(O)c2c(c(C)c1C(=O)C=C(C)C)Oc1c(C=O)c(O)c(Cl)c(C)c1C(=O)O2 [MOLLICELLIN E] | 39.7 (≈ 88.8 µM) | 3.2 (≈ 7.16 µM) | – | 4.83 (≈ 10.8 µM) | 5.03 (≈ 11.3 µM) | 5.22 (≈ 11.7 µM) | 4.44 (≈ 9.94 µM) | 7.81 (≈ 17.5 µM) | – | – | 1 (≈ 2.24 µM) | inactive | – | – | – | – |
| Cc1c2c(c(O)c3c1C(=O)CC(C)(C)O3)OC(=O)c1c(C)c(Cl)c(O)c(C=O)c1O2 [MOLLICELLIN F] | – | – | – | 5.21 (≈ 12 µM) | 5.21 (≈ 12 µM) | 5.36 (≈ 12.4 µM) | 4.98 (≈ 11.5 µM) | 4.4 (≈ 10.2 µM) | – | 37.9 (≈ 87.6 µM) | 13.1 (≈ 30.3 µM) | inactive | – | – | inactive | – |
| CC(C)=CCc1c(O)cc2c(c1C)OC(=O)c1c(C)cc(O)c(C=O)c1O2 [MOLLICELLIN H] | – | – | – | – | – | – | – | – | – | 16.6 (≈ 45.1 µM) | 3.9 (≈ 10.6 µM) | inactive | – | – | – | – |
| CC(C)=CCc1c(O)cc2c(c1C)OC(=O)c1c(C)c(Cl)c(O)c(C=O)c1O2 [MOLLICELLIN J] | – | 4.9 (≈ 12.2 µM) | – | – | – | – | – | – | – | 29.1 (≈ 72.2 µM) | 23.3 (≈ 57.8 µM) | inactive | – | – | – | – |
| COc1cc2c(c(C)c1C(=O)C=C(C)C)OC(=O)c1c(C)cc(O)c(C=O)c1O2 [MOLLICELLIN L] | – | 3.4 (≈ 8.58 µM) | – | – | 8.55 (≈ 21.6 µM) | 6.04 (≈ 15.2 µM) | 13.2 (≈ 33.3 µM) | 4.51 (≈ 11.4 µM) | – | 33.9 (≈ 85.5 µM) | 9.5 (≈ 24 µM) | inactive | inactive | – | – | – |
| Cc1c2c(cc3c1C(=O)CC(C)(C)O3)Oc1c(C=O)c(O)c(Cl)c(C)c1C(=O)O2 [MOLLICELLIN M] | – | 2.9 (≈ 6.96 µM) | – | 6.28 (≈ 15.1 µM) | – | – | – | – | – | – | 0.68 (≈ 1.63 µM) | inactive | inactive | inactive | – | inactive |
| Cc1cc(O)c(C=O)c2c1C(=O)Oc1c(O)c3c(c(C)c1O2)C(=O)CC(C)(C)O3 [MOLLICELLIN N] | – | – | – | 6.46 (≈ 16.2 µM) | 4.34 (≈ 10.9 µM) | 2.9 (≈ 7.28 µM) | 3 (≈ 7.53 µM) | 5.05 (≈ 12.7 µM) | – | 25.9 (≈ 65 µM) | 13.5 (≈ 33.9 µM) | inactive | inactive | – | inactive | – |
| CC(C)=CC(=O)c1c(O)cc2c(c1C)OC(=O)c1c(C)cc(O)c(C=O)c1O2 [MOLLICELLINE K] | 1.2 (≈ 3.14 µM) | 1.2 (≈ 3.14 µM) | 6.8 (≈ 17.8 µM) | 4.46 (≈ 11.7 µM) | 13.9 (≈ 36.5 µM) | 6.65 (≈ 17.4 µM) | – | 4.92 (≈ 12.9 µM) | 12.5 (≈ 32.7 µM) | 1.9 (≈ 4.97 µM) | 0.35 (≈ 0.915 µM) | – | – | – | – | – |
